{"source": "ChEMBL document CHEMBL3352165", "about": "(Eur J Med Chem, 2014)", "key": {"BT-474 [1]": {"test_system": "BT-474", "assay": "Induction of cell cycle arrest in human BT474 cells assessed as accumulation at S phase at 0.1 uM incubated for 12 hrs by propidium iodide staining based flow cytometry (reference value: 19%)", "format": "functional"}, "[2]": {"assay": "Clearance in Beagle dog at 240 mg/kg, po dosed for 14 days by LC/MS/MS method", "format": "ADME, organism-based, Canis lupus familiaris", "set-up": "dose 240 mg/kg, route oral", "conditions": "in vivo", "how_it_was_run": "(§1)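 Beagle dogs (n = 6) dosed by oral gavage at 240 mg/kg daily for 14 consecutive days. Blood taken predose and at 0.25–24 h on days 1 and 14, plasma stored at −20 °C, analysed by validated LC/MS/MS. Half-life and AUC by model-independent methods; Cmax and MRT read from concentration–time data.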"}, "[3]": {"assay": "Antitumor activity against human Calu3 cells xenografted in BALB/cA mouse assessed as tumor growth inhibition at 200 mg/kg, po", "format": "functional", "conditions": "Calu-3, read-out: TGI", "how_it_was_run": "(§2)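 Female BALB/cA nude mice, 6–7 weeks old, implanted s.c. on midright side with 2×10^6 Calu-3 cells in 0.2 ml PBS. Grouped at 60–150 mm³ tumour volume (6 per treated group, 12 vehicle). Oral dosing in 0.5% CMC with 0.1% Tween-80. Caliper volume = L×W²×0.5; inhibition = (1 − T/C)×100% on relative tumour volume; weight tracked for 21 d.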"}, "A-431": {"test_system": "A-431", "assay": "Cytotoxicity against human A431 cells assessed as inhibition of cell growth after 72 hrs by sulforhodamine B assay", "format": "functional, cell-based", "conditions": "A-431, 72 h", "how_it_was_run": "(§3)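 Cells grown in RPMI-1640 with 5% FBS and plated at 5.0×10^4/ml. Next day exposed to 0.5–5000 ng/ml for 3 days. Survival read by sulforhodamine B staining. IC50 taken from growth curves; mean of at least three determinations.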"}, "[4]": {"assay": "Cytotoxicity against human SKBR3 cells assessed as inhibition of cell growth after 72 hrs by sulforhodamine B assay", "format": "functional, cell-based", "conditions": "SK-BR-3, 72 h", "how_it_was_run": "as §3"}, "BT-474 [5]": {"test_system": "BT-474", "assay": "Induction of cell cycle arrest in human BT474 cells assessed as accumulation at S phase at 1 uM incubated for 12 hrs by propidium iodide staining based flow cytometry (reference value: 19%)", "format": "functional"}, "BT-474 [6]": {"test_system": "BT-474", "assay": "Induction of cell cycle arrest in human BT474 cells assessed as accumulation at G2/M phase at 0.01 uM incubated for 12 hrs by propidium iodide staining based flow cytometry (reference value: 14%)", "format": "functional"}, "[7]": {"molecular_target": "Epidermal growth factor receptor (Homo sapiens, UniProt P00533)", "sequence (P00533 whole entry)": "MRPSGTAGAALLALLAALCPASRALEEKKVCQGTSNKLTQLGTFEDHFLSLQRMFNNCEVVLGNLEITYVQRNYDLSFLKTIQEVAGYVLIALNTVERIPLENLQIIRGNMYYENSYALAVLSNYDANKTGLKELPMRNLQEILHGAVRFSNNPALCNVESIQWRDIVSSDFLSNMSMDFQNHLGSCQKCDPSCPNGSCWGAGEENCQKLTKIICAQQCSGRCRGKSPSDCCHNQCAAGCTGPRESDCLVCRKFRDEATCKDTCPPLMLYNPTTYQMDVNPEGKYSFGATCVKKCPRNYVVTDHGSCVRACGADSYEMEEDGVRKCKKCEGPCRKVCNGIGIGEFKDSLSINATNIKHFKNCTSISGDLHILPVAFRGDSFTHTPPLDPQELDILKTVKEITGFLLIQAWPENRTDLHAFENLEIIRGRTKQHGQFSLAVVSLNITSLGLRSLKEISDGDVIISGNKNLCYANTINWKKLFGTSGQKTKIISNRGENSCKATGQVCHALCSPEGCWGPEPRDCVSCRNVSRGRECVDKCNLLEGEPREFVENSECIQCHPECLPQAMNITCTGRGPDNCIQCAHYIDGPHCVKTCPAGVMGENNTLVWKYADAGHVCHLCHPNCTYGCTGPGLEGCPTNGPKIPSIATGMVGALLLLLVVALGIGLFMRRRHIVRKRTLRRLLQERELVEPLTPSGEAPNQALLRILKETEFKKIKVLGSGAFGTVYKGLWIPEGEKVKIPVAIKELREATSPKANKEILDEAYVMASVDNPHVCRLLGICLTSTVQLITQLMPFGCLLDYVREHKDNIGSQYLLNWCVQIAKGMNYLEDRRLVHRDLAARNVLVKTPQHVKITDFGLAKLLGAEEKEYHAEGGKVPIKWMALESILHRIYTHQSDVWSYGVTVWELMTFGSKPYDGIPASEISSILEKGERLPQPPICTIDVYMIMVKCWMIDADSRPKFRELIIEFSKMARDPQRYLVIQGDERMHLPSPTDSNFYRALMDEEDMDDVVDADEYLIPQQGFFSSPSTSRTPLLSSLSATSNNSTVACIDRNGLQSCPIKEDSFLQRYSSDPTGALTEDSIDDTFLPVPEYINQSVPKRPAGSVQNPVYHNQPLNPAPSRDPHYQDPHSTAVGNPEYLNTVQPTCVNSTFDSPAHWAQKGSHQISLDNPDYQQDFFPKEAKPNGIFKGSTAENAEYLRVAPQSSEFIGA", "conditions": "A-431, 0.001 to 1 uM"}, "BT-474 [8]": {"test_system": "BT-474", "assay": "Induction of cell cycle arrest in human BT474 cells assessed as accumulation at S phase at 10 uM incubated for 12 hrs by propidium iodide staining based flow cytometry (reference value: 19%)", "format": "functional"}, "BT-474 [9]": {"test_system": "BT-474", "assay": "Induction of cell cycle arrest in human BT474 cells assessed as accumulation at G1 phase at 10 uM incubated for 12 hrs by propidium iodide staining based flow cytometry (reference value: 67%)", "format": "functional"}, "[10]": {"assay": "Mean residence time in Beagle dog at 240 mg/kg, po administered as single dose measured after 0.25 to 24 hrs post dose by LC/MS/MS method", "format": "ADME, organism-based, Canis lupus familiaris", "set-up": "dose 240 mg/kg, route oral", "conditions": "in vivo", "how_it_was_run": "(§4)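 Single oral gavage of 240 mg/kg to beagle dogs (n = 6). Blood sampled at 0.25–24 h, kept on ice, centrifuged within 1 h (1000 × g, 4 °C, 15 min), plasma stored at −20 °C. Drug quantified by validated LC/MS/MS. AUC0–24 from non-compartmental analysis; Cmax and MRT taken directly from concentration–time data.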"}, "[11]": {"molecular_target": "Vascular endothelial growth factor receptor 2 (Homo sapiens, UniProt P35968)", "sequence (P35968 whole entry)": "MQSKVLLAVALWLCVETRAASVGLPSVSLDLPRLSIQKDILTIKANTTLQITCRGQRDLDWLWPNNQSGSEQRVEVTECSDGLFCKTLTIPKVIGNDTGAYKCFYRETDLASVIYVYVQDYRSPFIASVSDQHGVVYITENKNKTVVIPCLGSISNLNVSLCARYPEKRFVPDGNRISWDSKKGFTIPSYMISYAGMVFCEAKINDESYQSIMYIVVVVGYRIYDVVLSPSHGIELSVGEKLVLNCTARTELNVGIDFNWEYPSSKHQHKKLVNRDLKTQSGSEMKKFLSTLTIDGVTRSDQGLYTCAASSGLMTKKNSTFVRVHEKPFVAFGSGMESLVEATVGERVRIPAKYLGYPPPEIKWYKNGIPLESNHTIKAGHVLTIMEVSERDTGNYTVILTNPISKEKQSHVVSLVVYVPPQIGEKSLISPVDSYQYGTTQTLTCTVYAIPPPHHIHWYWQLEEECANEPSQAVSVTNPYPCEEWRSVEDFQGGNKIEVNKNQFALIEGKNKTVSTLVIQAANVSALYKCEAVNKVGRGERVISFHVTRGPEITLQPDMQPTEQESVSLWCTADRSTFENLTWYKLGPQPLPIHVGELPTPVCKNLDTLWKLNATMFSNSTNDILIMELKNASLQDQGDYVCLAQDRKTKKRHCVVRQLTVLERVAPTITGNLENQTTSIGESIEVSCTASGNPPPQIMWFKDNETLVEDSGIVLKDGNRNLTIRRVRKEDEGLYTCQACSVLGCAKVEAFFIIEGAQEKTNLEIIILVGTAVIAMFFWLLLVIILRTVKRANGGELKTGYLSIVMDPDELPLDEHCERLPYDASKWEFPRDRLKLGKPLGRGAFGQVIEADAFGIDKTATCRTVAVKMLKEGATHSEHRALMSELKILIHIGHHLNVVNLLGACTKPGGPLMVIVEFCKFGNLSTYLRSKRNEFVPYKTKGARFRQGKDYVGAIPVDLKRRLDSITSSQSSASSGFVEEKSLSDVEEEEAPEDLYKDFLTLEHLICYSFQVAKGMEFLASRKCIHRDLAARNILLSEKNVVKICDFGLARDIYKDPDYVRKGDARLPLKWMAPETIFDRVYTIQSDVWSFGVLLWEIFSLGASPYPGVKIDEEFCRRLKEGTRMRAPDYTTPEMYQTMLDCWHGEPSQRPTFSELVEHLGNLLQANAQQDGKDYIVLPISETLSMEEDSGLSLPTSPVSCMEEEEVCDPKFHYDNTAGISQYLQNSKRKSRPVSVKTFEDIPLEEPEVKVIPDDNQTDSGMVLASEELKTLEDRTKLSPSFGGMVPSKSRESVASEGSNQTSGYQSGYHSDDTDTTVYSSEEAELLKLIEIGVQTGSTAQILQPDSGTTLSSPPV", "assay": "Inhibition of KDR (unknown origin) by ELISA method", "how_it_was_run": "(§5)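 Phosphotyrosine ELISA with purified kinase (20 ng) and 5 µM ATP in buffer (50 mM HEPES pH 7.4, 20 mM MgCl2, 0.1 mM MnCl2, 0.2 mM Na3VO4, 1 mM DTT), 1 h at 37 °C, DMSO ≤1%. Detection by PY99 antibody, then HRP anti-mouse IgG with o-phenylenediamine, A490. IC50 by Logit from at least three independent tests.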"}, "BT-474 [12]": {"test_system": "BT-474", "assay": "Induction of cell cycle arrest in human BT474 cells assessed as accumulation at G2/M phase at 0.1 uM incubated for 12 hrs by propidium iodide staining based flow cytometry (reference value: 14%)", "format": "functional"}, "Mus musculus [13]": {"test_system": "Mus musculus", "assay": "Toxicity in human Calu3 cells xenografted BALB/cA mouse assessed as body weight loss at 200 mg/kg, po measured every other day for 21 days", "format": "organism-based, Calu-3", "set-up": "dose 200 mg/kg, route oral", "conditions": "in vivo, 504 h", "how_it_was_run": "(§6)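 Female BALB/cA nude mice, 6–7 weeks old, implanted s.c. on the mid-right flank with 2×10^6 Calu-3 cells in 0.2 ml PBS. At 60–150 mm³ tumour volume, mice randomised into six per treatment group (twelve vehicle controls). Oral dosing in 0.5% CMC aqueous solution with 0.1% Tween-80. Body weight recorded every other day for 21 d.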"}, "[14]": {"molecular_target": "Receptor tyrosine-protein kinase erbB-2 (Homo sapiens, UniProt P04626)", "sequence (P04626 whole entry)": "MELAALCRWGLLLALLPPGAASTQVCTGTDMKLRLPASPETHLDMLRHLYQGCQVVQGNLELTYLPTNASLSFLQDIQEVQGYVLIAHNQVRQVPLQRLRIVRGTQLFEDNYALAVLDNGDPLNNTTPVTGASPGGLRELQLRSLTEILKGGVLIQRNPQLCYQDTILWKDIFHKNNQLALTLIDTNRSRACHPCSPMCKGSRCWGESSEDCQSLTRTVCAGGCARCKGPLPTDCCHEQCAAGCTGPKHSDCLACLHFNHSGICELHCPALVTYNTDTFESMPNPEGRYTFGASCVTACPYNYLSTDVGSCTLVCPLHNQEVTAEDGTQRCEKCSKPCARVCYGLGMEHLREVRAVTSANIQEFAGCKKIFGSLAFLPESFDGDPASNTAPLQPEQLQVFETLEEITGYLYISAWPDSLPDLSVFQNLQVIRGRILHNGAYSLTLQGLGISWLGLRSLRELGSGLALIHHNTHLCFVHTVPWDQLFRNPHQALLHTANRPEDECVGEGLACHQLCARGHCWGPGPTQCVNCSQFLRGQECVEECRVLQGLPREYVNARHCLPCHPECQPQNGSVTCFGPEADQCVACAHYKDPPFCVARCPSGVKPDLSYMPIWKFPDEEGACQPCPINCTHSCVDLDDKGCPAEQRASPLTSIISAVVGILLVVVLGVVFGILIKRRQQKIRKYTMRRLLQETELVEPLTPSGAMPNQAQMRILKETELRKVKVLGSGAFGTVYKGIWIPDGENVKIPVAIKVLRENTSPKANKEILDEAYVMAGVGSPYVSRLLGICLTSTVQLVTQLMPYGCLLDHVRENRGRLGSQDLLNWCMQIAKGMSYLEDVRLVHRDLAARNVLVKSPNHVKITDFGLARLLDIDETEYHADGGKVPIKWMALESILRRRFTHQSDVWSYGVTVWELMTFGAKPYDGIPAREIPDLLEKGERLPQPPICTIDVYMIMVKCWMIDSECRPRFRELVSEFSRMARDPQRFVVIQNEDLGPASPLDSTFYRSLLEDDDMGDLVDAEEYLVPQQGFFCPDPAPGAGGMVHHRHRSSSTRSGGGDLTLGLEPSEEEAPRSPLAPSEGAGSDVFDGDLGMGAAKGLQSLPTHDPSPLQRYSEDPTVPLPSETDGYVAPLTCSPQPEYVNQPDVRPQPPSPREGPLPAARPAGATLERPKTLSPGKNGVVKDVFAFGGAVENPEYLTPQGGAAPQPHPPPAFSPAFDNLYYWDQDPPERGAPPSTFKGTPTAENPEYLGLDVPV", "conditions": "BT-474, 0.001 to 1 uM"}, "MDA-MB-453": {"test_system": "MDA-MB-453", "assay": "cells", "conditions": "Homo sapiens, MDA-MB-453, 72 h"}, "MCF7": {"test_system": "MCF7", "assay": "Cytotoxicity against human MCF7 cells assessed as inhibition of cell growth after 72 hrs by sulforhodamine B assay", "format": "functional, cell-based", "conditions": "MCF7, 72 h", "how_it_was_run": "as §3"}, "[15]": {"assay": "Cmax in Beagle dog at 240 mg/kg, po administered as single dose measured after 0.25 to 24 hrs post dose by LC/MS/MS method", "format": "ADME, organism-based, Canis lupus familiaris", "set-up": "dose 240 mg/kg, route oral", "conditions": "in vivo", "how_it_was_run": "as §4"}, "BT-474 [16]": {"test_system": "BT-474", "assay": "Induction of cell cycle arrest in human BT474 cells assessed as accumulation at S phase at 0.001 uM incubated for 12 hrs by propidium iodide staining based flow cytometry (reference value: 19%)", "format": "functional"}, "BT-474 [17]": {"test_system": "BT-474", "assay": "Induction of cell cycle arrest in human BT474 cells assessed as accumulation at S phase at 0.01 uM incubated for 12 hrs by propidium iodide staining based flow cytometry (reference value: 19%)", "format": "functional"}, "[18]": {"assay": "AUC (0 to 24 hrs) in Beagle dog at 240 mg/kg, po dosed for 14 days by LC/MS/MS method", "format": "ADME, organism-based, Canis lupus familiaris", "set-up": "time < 24 hr, dose 240 mg/kg, route oral", "conditions": "plasma", "how_it_was_run": "as §1"}, "BT-474 [19]": {"test_system": "BT-474", "assay": "Induction of cell cycle arrest in human BT474 cells assessed as accumulation at G2/M phase at 1 uM incubated for 12 hrs by propidium iodide staining based flow cytometry (reference value: 14%)", "format": "functional"}, "[20]": {"molecular_target": "Mast/stem cell growth factor receptor Kit (Homo sapiens, UniProt P10721)", "sequence (P10721 whole entry)": "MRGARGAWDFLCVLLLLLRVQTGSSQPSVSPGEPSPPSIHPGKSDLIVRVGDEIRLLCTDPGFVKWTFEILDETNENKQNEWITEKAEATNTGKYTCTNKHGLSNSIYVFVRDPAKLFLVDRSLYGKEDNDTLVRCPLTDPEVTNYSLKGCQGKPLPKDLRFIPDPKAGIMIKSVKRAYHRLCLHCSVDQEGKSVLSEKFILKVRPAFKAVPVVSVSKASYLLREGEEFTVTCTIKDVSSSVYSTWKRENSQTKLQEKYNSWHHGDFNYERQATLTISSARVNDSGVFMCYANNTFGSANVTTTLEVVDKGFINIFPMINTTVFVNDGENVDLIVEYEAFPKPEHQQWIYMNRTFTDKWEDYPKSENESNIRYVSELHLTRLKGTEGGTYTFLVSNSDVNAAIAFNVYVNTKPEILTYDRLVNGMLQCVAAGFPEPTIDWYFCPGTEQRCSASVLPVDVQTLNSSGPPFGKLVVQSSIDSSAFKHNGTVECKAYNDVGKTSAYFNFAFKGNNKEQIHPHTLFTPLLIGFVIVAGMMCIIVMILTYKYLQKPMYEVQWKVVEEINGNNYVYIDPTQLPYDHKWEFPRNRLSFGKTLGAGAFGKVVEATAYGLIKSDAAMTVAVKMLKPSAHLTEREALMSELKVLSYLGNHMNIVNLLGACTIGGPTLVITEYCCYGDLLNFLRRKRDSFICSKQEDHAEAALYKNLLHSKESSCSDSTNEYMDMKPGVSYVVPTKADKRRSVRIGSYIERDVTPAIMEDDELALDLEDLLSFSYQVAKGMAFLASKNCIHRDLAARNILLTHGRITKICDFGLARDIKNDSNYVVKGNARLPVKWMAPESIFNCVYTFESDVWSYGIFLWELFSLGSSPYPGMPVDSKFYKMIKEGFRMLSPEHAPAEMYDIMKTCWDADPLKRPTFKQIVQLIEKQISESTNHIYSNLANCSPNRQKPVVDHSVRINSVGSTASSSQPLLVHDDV", "assay": "Inhibition of c-KIT (unknown origin) by ELISA method", "how_it_was_run": "as §5"}, "[21]": {"assay": "Antitumor activity against human Calu3 cells xenografted in BALB/cA mouse assessed as tumor growth inhibition at 100 mg/kg, po", "format": "functional", "conditions": "Calu-3, read-out: TGI", "how_it_was_run": "as §2"}, "[22]": {"assay": "Cmax in Beagle dog at 240 mg/kg, po dosed for 14 days by LC/MS/MS method", "format": "ADME, organism-based, Canis lupus familiaris", "set-up": "dose 240 mg/kg, route oral", "conditions": "in vivo", "how_it_was_run": "as §1"}, "[23]": {"assay": "Tmax in Beagle dog at 240 mg/kg, po administered as single dose measured after 0.25 to 24 hrs post dose by LC/MS/MS method", "format": "ADME, organism-based, Canis lupus familiaris", "set-up": "dose 240 mg/kg, route oral", "conditions": "in vivo", "how_it_was_run": "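Beagle dogs (n = 6), single oral gavage dose of 240 mg/kg. Plasma levels measured by validated LC/MS/MS. Tmax read directly from the concentration-time data.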"}, "Mus musculus [24]": {"test_system": "Mus musculus", "assay": "Toxicity in human Calu3 cells xenografted BALB/cA mouse assessed as body weight loss at 100 mg/kg, po measured every other day for 21 days", "format": "organism-based, Calu-3", "set-up": "dose 100 mg/kg, route oral", "conditions": "in vivo, 504 h", "how_it_was_run": "as §6"}}, "data": [{"smiles": "CN(C)[C@H](CS(C)(=O)=O)c1ccc(-c2ccc3ncnc(Nc4ccc(OCc5cccc(F)c5)c(Cl)c4)c3c2)o1", "values": [{"measurement": "Activity", "setting": "BT-474 [1]", "result": 5, "unit": "%"}, {"measurement": "CL/F", "setting": "[2]", "result": 432, "unit": "mL/min"}, {"measurement": "inhibition in vivo at 200 mg/kg", "setting": "[3]", "result": 83, "unit": "%"}, {"measurement": "IC50", "setting": "A-431", "result": 634, "unit": "nM"}, {"measurement": "IC50", "setting": "[4]", "result": 18.4, "unit": "nM"}, {"measurement": "Activity", "setting": "BT-474 [5]", "result": 6, "unit": "%"}, {"measurement": "Activity", "setting": "BT-474 [6]", "result": 14, "unit": "%"}, {"measurement": "inhibition", "setting": "[7]", "result": "Dose-dependent effect"}, {"measurement": "Activity", "setting": "BT-474 [8]", "result": 8, "unit": "%"}, {"measurement": "Activity", "setting": "BT-474 [9]", "result": 80, "unit": "%"}, {"measurement": "MRT", "setting": "[10]", "result": 6.1, "unit": "h"}, {"measurement": "IC50", "setting": "[11]", "result": "> 200000", "unit": "nM"}, {"measurement": "Activity", "setting": "BT-474 [12]", "result": 11, "unit": "%"}, {"measurement": "Activity", "setting": "Mus musculus [13]", "result": "Non-toxic"}, {"measurement": "inhibition", "setting": "[14]", "result": "Dose-dependent effect"}, {"measurement": "IC50", "setting": "MDA-MB-453", "result": 260, "unit": "nM"}, {"measurement": "IC50", "setting": "MCF7", "result": 5670, "unit": "nM"}, {"measurement": "Cmax", "setting": "[15]", "result": 3100, "unit": "ng/mL"}, {"measurement": "Activity", "setting": "BT-474 [16]", "result": 16, "unit": "%"}, {"measurement": "Activity", "setting": "BT-474 [17]", "result": 9, "unit": "%"}, {"measurement": "AUC at 24 h", "setting": "[18]", "result": 29800, "unit": "ng·h/mL"}, {"measurement": "Activity", "setting": "BT-474 [19]", "result": 12, "unit": "%"}, {"measurement": "IC50", "setting": "[20]", "result": "> 200000", "unit": "nM"}, {"measurement": "inhibition in vivo at 100 mg/kg", "setting": "[21]", "result": 68, "unit": "%"}, {"measurement": "Cmax", "setting": "[22]", "result": 2900, "unit": "ng/mL"}, {"measurement": "Tmax", "setting": "[23]", "result": 4, "unit": "h"}, {"measurement": "Activity", "setting": "Mus musculus [24]", "result": "Non-toxic"}]}]}
